Like-named read-outs stand apart in the source and are kept apart here.
Columns and labels:
[1] = tested on: hTel quadruplex (human telomere); assay: SPR equilibrium binding, hTel quadruplex; conditions: strong binding site; 25°C, HEPES 100mM KCl pH 7.3
Procedure, shortened: (§1)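 5′-Biotinylated quadruplex oligonucleotides were captured on a streptavidin chip to 350-400 RU, with a blank reference flow cell. Runs used 10mM HEPES, 100mM KCl, 3mM EDTA and P20 surfactant (pH 7.3) at 25°C. Ligand (1nM–10µM) was injected at 50µl/min for 5–10 min to steady state, then buffer for 10 min. The surface was regenerated with 10mM glycine pH 2.0, and KA came from nonlinear least-squares fitting.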

c-kit1 quadruplex = assay: SPR equilibrium binding, c-kit1 quadruplex; design: species or system human; conditions: strong binding site; 25°C
Procedure, shortened: as §1

c-kit2 quadruplex = assay: SPR equilibrium binding, c-kit2 quadruplex; design: species or system human; conditions: strong binding site; 25°C
Procedure, shortened: as §1

c-myc quadruplex = assay: SPR equilibrium binding, c-myc quadruplex; design: species or system human; conditions: for SPR Ligand KA for a single-site fit, c-myc: strong binding site, 25°C
Procedure, shortened: as §1

MCF7 cells [2] = assay: Long-term; type: cell-based, human; conditions: 1 week MCF7
Procedure, shortened: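 MCF7 cells (1×10^5 seeded, supplemented DMEM, 37 °C, 5% CO2) were exposed for 1 week to two sub-cytotoxic ligand concentrations, re-dosed twice weekly, alongside a media-only control. Cells were counted by haemocytometer, and population doublings were calculated as n = (log Pn – log P0)/log2, where P0 is the seeding density. Values are reported ± sd.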

MCF7 cells [3] = assay: Assessment of chromosomal end-end fusions; type: cell-based, human; conditions: 1 week, data not shown
[4] = tested on: FRET-tagged duplex DNA sequence; assay: FRET melting assay, duplex DNA; type: binding
[5] = tested on: hTel quadruplex (human telomere); conditions: strong binding site; cited from earlier work
DNA hairpin duplex = conditions: cited from earlier work
[6] = tested on: MCF7 breast adenocarcinoma cell line; conditions: read-out: SRB IC50, MCF7; cited from earlier work
[7] = tested on: A549 non-small cell lung carcinoma cell line; conditions: read-out: SRB IC50, A549; cited from earlier work

O=C(CCN1CCCC1)Nc1ccc(NC(=O)c2cccc(NC(=O)Nc3cccc(C(=O)Nc4ccc(NC(=O)CCN5CCCC5)cc4)c3)c2)cc1 [9b, 1,3-bis(3-(4-(3-(pyrrolidin-1-yl)propanamido)phenylcarbamoyl)phenyl)urea]
SPR Ligand KA for a single-site fit, hTel [1]: 1.1e+06 M⁻¹
SPR Ligand KA for a single-site fit, c-kit1 (c-kit1 quadruplex): 1.4e+06 M⁻¹
SPR Ligand KA for a single-site fit, c-kit2 (c-kit2 quadruplex): 5e+06 M⁻¹
SPR Ligand KA for a single-site fit, c-myc (c-myc quadruplex): 2.1e+06 M⁻¹
PD (population doublings) (MCF7 cells [2]; 1.00 μM): 4.53 ± 0.07
PD (population doublings) (MCF7 cells [2]; 1.75 μM): 4.50 ± 0.03
PD (population doublings) (MCF7 cells [2]; 2.25 μM): 2.73 ± 0.20
chromosomal end-end fusions relative to an untreated control (MCF7 cells [3]): did not show significant changes

O=C(CN1CCCC1)Nc1ccc(NC(=O)c2cccc(NC(=O)Nc3cccc(C(=O)Nc4ccc(NC(=O)CN5CCCC5)cc4)c3)c2)cc1 [9a, 1,3-bis(3-(4-(2-(pyrrolidin-1-yl)acetamido)phenylcarbamoyl)phenyl)urea]
FRET ΔTm at a 1μM ligand concentration, Duplex [4]: 0.0 ± 0.6 °C
SPR Ligand KA for a single-site fit, hTel [1]: 1.4e+06 M⁻¹
SPR Ligand KA for a single-site fit, c-kit1 (c-kit1 quadruplex): 2.1e+06 M⁻¹
SPR Ligand KA for a single-site fit, c-kit2 (c-kit2 quadruplex): 5.1e+06 M⁻¹
selectivity for the c-myc quadruplex (SPR) (c-myc quadruplex; relative to the other quadruplexes): ~3 fold
SPR Ligand KA for a single-site fit, c-myc (c-myc quadruplex): 1.4e+07 M⁻¹
PD (population doublings) (MCF7 cells [2]; 5.00 μM): 3.79 ± 0.12
PD (population doublings) (MCF7 cells [2]; 10.00 μM): 3.00 ± 0.38

O=C(CCN1CCCC1)Nc1cccc(NC(=O)c2ccc(NC(=O)Nc3ccc(C(=O)Nc4cccc(NC(=O)CCN5CCCC5)c4)cc3)cc2)c1 [10e, 1,3-bis(4-(3-(3-(pyrrolidin-1-yl)propanamido)phenylcarbamoyl)phenyl)urea]
PD (population doublings) (MCF7 cells [2]; 1.00 μM): 3.40 ± 0.26
PD (population doublings) (MCF7 cells [2]; 2.00 μM): 1.81 ± 0.10

O=C(CCN1CCCCC1)Nc1ccc(NC(=O)c2cccc(NC(=O)Nc3cccc(C(=O)Nc4ccc(NC(=O)CCN5CCCCC5)cc4)c3)c2)cc1 [9h, 1,3-bis(3-(4-(3-(piperidin-1-yl)propanamido)phenylcarbamoyl)phenyl)urea]
PD (population doublings) (MCF7 cells [2]; 2.00 μM): 3.66 ± 0.00
PD (population doublings) (MCF7 cells [2]; 3.50 μM): 3.46 ± 0.34

O=C(CCCN1CCCC1)Nc1cccc(NC(=O)c2cccc(NC(=O)Nc3cccc(C(=O)Nc4cccc(NC(=O)CCCN5CCCC5)c4)c3)c2)c1 [9f, 1,3-bis(3-(3-(4-(pyrrolidin-1-yl)butanamido)phenylcarbamoyl)phenyl)urea]
FRET ΔTm at a 1μM ligand concentration, Duplex [4]: 0.0 ± 0.3 °C

O=C(CCCN1CCCC1)Nc1ccc(NC(=O)c2cccc(NC(=O)Nc3cccc(C(=O)Nc4ccc(NC(=O)CCCN5CCCC5)cc4)c3)c2)cc1 [9c, 1,3-bis(3-(4-(4-(pyrrolidin-1-yl)butanamido)phenylcarbamoyl)phenyl)urea]
FRET ΔTm at a 1μM ligand concentration, Duplex [4]: 0.0 ± 0.6 °C
SPR Ligand KA for a single-site fit, hTel [1]: 400000 M⁻¹
SPR Ligand KA for a single-site fit, c-kit1 (c-kit1 quadruplex): 400000 M⁻¹
SPR Ligand KA for a single-site fit, c-kit2 (c-kit2 quadruplex): 3.1e+06 M⁻¹
SPR Ligand KA for a single-site fit, c-myc (c-myc quadruplex): 900000 M⁻¹
PD (population doublings) (MCF7 cells [2]; 3.50 μM): 3.94 ± 0.24
PD (population doublings) (MCF7 cells [2]; 7.00 μM): 3.35 ± 0.03

CN(C)c1ccc(Nc2c3ccc(NC(=O)CCN4CCCC4)cc3nc3cc(NC(=O)CCN4CCCC4)ccc23)cc1 [BRACO-19, 3,6-bis(3-pyrrolidin-1-ylpropionamido)-9-(4-dimethylaminophenylamino) acridine]
SPR Ligand KA for a single-site fit, hTel [5]: 3.1e+07 M⁻¹
SPR KA, Duplex (DNA hairpin duplex): 500000 M⁻¹
IC50 [6]: 2.5 µM
IC50 [7]: 2.4 µM
